# Measured values published in the RNAGym collection of RNA variant scans (doi:10.1002/anie.201605470).
# B1: Osa-1-4 twister ribozyme (parent)
# chain: CCGCCUAACACUGCCAAUGCCGGUCCCAAGCCCGGAUAAAAGUGGAGGGGGCGG
# Variants of: B1
# Experiment: self-cleavage, relative activity (ratio to wild type); higher = more cleavage; co-transcriptional
# Procedure, shortened: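 A DNA template encoding a 54-nucleotide twister ribozyme from Oryza sativa was made so that each of the 48 positions downstream of the cleavage site carried 97 % wild-type base and 1 % of each other base. Transcription in vitro ran for 2 h at 37 °C, during which the ribozyme could cleave itself. Reverse transcription used a template-switching oligonucleotide, and the products were PCR-amplified and deep-sequenced. Each read was scored as cleaved or uncleaved by whether upstream sequence was present, and relative activity is the fraction cleaved normalised to wild type.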
row,Variant,self-cleavage
1,C11A G48C,0.05
2,C11A G48U,0.05
3,C11A G48A,0.05
4,C11U G42A,0.93
5,C11U G42U,0.47
6,C11U G42C,0.85
7,C11U U24G,0.06
8,C11U U24C,0.1
9,C11U U24A,0.06
10,C11G G13A,0.06
11,C11G G13C,0.02
12,C11G G13U,0.03
13,C11G C15U,0.08
14,C11G C15A,0.09
15,C11G C15G,0.1
16,C11A C20G,0.06
17,C11A C20A,0.62
18,C11A C20U,0.66
19,C11A C27A,0.12
20,C11A C27G,0.04
21,C11A C27U,0.08
22,C11U G44C,0.84
23,C11U G44U,0.67
24,C11U G44A,0.8

row,Variant,self-cleavage
1,U12C U24C,0.06
2,U12C U24G,0.03
3,U12C U24A,0.05
4,C11G U24A,0.04
5,C11G U24C,0.04
6,C11G U24G,0.04
7,C11U U43A,0.62
8,C11U U43C,0.26
9,C11U U43G,0.2
10,C11U,0.94
11,C11G,0.7
12,C11A,0.84
13,C11G C27G,0.03
14,C11G C27A,0.07
15,C11G C27U,0.06
16,C11A C52A,0.63
17,C11A C52U,0.9
18,C11A C52G,0.74
19,C11G C9U,0.07
20,C11G C9A,0.09
21,C11G C9G,0.19
22,C11U G19C,0.07
23,C11U G19U,0.1
24,C11U G19A,0.23

row,Variant,self-cleavage
1,C11A G47C,0.05
2,C11A G47A,0.07
3,C11A G47U,0.06
4,C11G U43A,0.15
5,C11G U43G,0.05
6,C11G U43C,0.08
7,C11G C31U,0.08
8,C11G C31G,0.04
9,C11G C31A,0.03
10,C11A G45C,0.04
11,C11A G45U,0.06
12,C11A G45A,0.06
13,C11G G30U,0.02
14,C11G G30C,0.04
15,C11G G30A,0.03
16,C11U G51C,0.05
17,C11U G51A,0.34
18,C11U G51U,0.12
19,C11G C32A,0.04
20,C11G C32U,0.04
21,C11G C32G,0.06
22,C11U C9U,0.65
23,C11U C9G,0.36
24,C11U C9A,0.26

row,Variant,self-cleavage
1,C11A G50C,0.57
2,C11A G50A,0.3
3,C11A G50U,0.77
4,C11A C31U,0.09
5,C11A C31A,0.05
6,C11A C31G,0.06
7,C11A U12A,0.09
8,C11A U12G,0.09
9,C11A U12C,0.14
10,C11A G51C,0.04
11,C11A G51U,0.06
12,C11A G51A,0.17
13,C11A G44A,0.19
14,C11A G44U,0.08
15,C11A G44C,0.45
16,C11G G45A,0.05
17,C11G G45C,0.04
18,C11G G45U,0.06
19,C11A U18G,0.64
20,C11A U18A,0.67
21,C11A U18C,0.43
22,C11G G51U,0.05
23,C11G G51C,0.03
24,C11G G51A,0.07

row,Variant,self-cleavage
1,U12A U43A,0.13
2,U12A U43G,0.09
3,U12A U43C,0.11
4,C11A U37C,0.88
5,C11A U37A,0.48
6,C11A U37G,0.81
7,C11U C25U,0.52
8,C11U C25A,0.08
9,C11U C25G,0.05
10,C11U G54U,0.79
11,C11U G54A,0.78
12,C11U G54C,0.8
13,C11U C31G,0.06
14,C11U C31U,0.37
15,C11U C31A,0.03
16,U12A,0.99
17,U12C,0.66
18,C11G C21U,0.39
19,C11G C21G,0.04
20,C11G C21A,0.06
21,C11G G54U,0.36
22,C11G G54A,0.3
23,C11G G54C,0.32
24,C11G C52G,0.22

row,Variant,self-cleavage
1,C11G C52U,0.73
2,C11G C52A,0.24
3,C11A G23U,0.03
4,C11A G23A,0.07
5,C11A G23C,0.03
6,C11A C9U,0.4
7,C11A C9A,0.33
8,C11A C9G,0.19
9,C11G G53C,0.04
10,C11G G53A,0.17
11,C11G G53U,0.07
12,C11U U18A,0.85
13,C11U U18C,0.71
14,C11U U18G,0.7
15,C11A C21G,0.07
16,C11A C21A,0.14
17,C11A C21U,0.71
18,C11U C32A,0.06
19,C11U C32G,0.08
20,C11U C32U,0.07
21,C11U C26A,0.05
22,C11U C26U,0.6
23,C11U C26G,0.08
24,C11A U43C,0.1

row,Variant,self-cleavage
1,C11A U43G,0.56
2,C11A U43A,0.76
3,C11A C32A,0.06
4,C11A C32U,0.06
5,C11A C32G,0.07
6,C11G C33U,0.06
7,C11G C33A,0.04
8,C11G C33G,0.07
9,C11U C21G,0.11
10,C11U C21A,0.29
11,C11U C21U,0.91
12,C11G G49U,0.05
13,C11G G49C,0.03
14,C11G G49A,0.05
15,U12C U18G,0.61
16,U12C U18A,0.46
17,U12C U18C,0.38
18,C11U G23U,0.05
19,C11U G23A,0.1
20,C11U G23C,0.04
21,C11A G42A,0.76
22,C11A G42U,0.73
23,C11A G42C,0.83
24,C11G U18C,0.24

row,Variant,self-cleavage
1,C11G U18A,0.52
2,C11G U18G,0.54
3,C11A G22A,0.24
4,C11A G22C,0.04
5,C11A G22U,0.07
6,C11U G35C,0.18
7,C11U G35A,0.65
8,C11U G35U,0.69
9,U12C U37G,0.66
10,U12C U37C,0.44
11,U12C U37A,0.51
12,C11U C52A,0.83
13,C11U C52G,0.81
14,C11U C52U,0.98
15,C11U G30U,0.03
16,C11U G30C,0.05
17,C11U G30A,0.04
18,C11A C14G,0.1
19,C11A C14U,0.15
20,C11A C14A,0.07
21,C11A G53U,0.09
22,C11A G53A,0.49
23,C11A G53C,0.04
24,C11G C14U,0.13

row,Variant,self-cleavage
1,C11G C14G,0.06
2,C11G C14A,0.05
3,C11A G35C,0.09
4,C11A G35A,0.4
5,C11A G35U,0.37
6,C11U U37A,0.62
7,C11U U37C,1.02
8,C11U U37G,0.94
9,C11A G54C,0.66
10,C11A G54U,0.71
11,C11A G54A,0.62
12,C11U G45C,0.06
13,C11U G45U,0.09
14,C11U G45A,0.09
15,C11G U12A,0.15
16,C11G U12G,0.08
17,C11G U12C,0.08
18,C11G C20U,0.5
19,C11G C20G,0.04
20,C11G C20A,0.4
21,C11A G49C,0.06
22,C11A G49A,0.06
23,C11A G49U,0.07
24,C11G C25G,0.04

row,Variant,self-cleavage
1,C11G C25A,0.04
2,C11G C25U,0.18
3,C11G G42C,0.76
4,C11G G42A,0.75
5,C11G G42U,0.61
6,C11A C25A,0.11
7,C11A C25G,0.05
8,C11A C25U,0.18
9,C11A C26A,0.06
10,C11A C26G,0.06
11,C11A C26U,0.21
12,C11G G23A,0.05
13,C11G G23U,0.04
14,C11G G23C,0.02
15,C11A C15G,0.1
16,C11A C15A,0.12
17,C11A C15U,0.07
18,C11A G13A,0.03
19,C11A G13C,0.03
20,C11A G13U,0.04
21,C11U G49A,0.09
22,C11U G49C,0.08
23,C11U G49U,0.09
24,C11G G22A,0.07

row,Variant,self-cleavage
1,C11G G22U,0.03
2,C11G G22C,0.04
3,C11U G34A,0.39
4,C11U G34C,0.08
5,C11U G34U,0.19
6,C11G G48A,0.03
7,C11G G48C,0.03
8,C11G G48U,0.03
9,C11A G34A,0.16
10,C11A G34U,0.11
11,C11A G34C,0.07
12,C11G U37C,0.69
13,C11G U37G,0.71
14,C11G U37A,0.38
15,C11G G50A,0.11
16,C11G G50U,0.42
17,C11G G50C,0.15
18,C11A G30A,0.03
19,C11A G30C,0.03
20,C11A G30U,0.03
21,C11U C27A,0.14
22,C11U C27G,0.06
23,C11U C27U,0.12
24,U12C U43C,0.08

row,Variant,self-cleavage
1,U12C U43A,0.11
2,U12A U24C,0.08
3,U12A U24A,0.07
4,U12A U24G,0.03
5,C11U C14A,0.07
6,C11U C14G,0.09
7,C11U C14U,0.17
8,C11U G22U,0.22
9,C11U G22C,0.04
10,C11U G22A,0.59
11,C11A U24A,0.05
12,C11A U24C,0.06
13,C11A U24G,0.07
14,C11G G47C,0.04
15,C11G G47A,0.04
16,C11G G47U,0.04
17,C11U G53C,0.07
18,C11U G53U,0.14
19,C11U G53A,0.62
20,C11U G47C,0.07
21,C11U G47U,0.07
22,C11U G47A,0.09
23,C11A C33A,0.06
24,C11A C33G,0.04

row,Variant,self-cleavage
1,C11A C33U,0.2
2,C11A G19C,0.04
3,C11A G19A,0.11
4,C11A G19U,0.06
5,C11U C15U,0.13
6,C11U C15A,0.21
7,C11U C15G,0.19
8,C11G C26A,0.03
9,C11G C26U,0.19
10,C11G C26G,0.1
11,C11U G13C,0.04
12,C11U G13U,0.04
13,C11U G13A,0.05
14,U12A U37G,1
15,U12A U37A,0.71
16,U12A U37C,1
17,C11G G44C,0.11
18,C11G G44U,0.09
19,C11G G44A,0.17
20,C11U C33U,0.51
21,C11U C33A,0.07
22,C11U C33G,0.06
23,C11U G48A,0.07
24,C11U G48C,0.06

row,Variant,self-cleavage
1,C11U G48U,0.05
2,C11G G35A,0.08
3,C11G G35U,0.06
4,C11G G35C,0.05
5,U12A U18C,0.76
6,U12A U18A,0.91
7,U12A U18G,0.76
8,C11U C20U,0.78
9,C11U C20G,0.09
10,C11U C20A,0.71
11,C11U U12G,0.37
12,C11U U12A,0.6
13,C11U U12C,0.47
14,C11G G19A,0.08
15,C11G G19C,0.03
16,C11G G19U,0.05
17,C11G G34U,0.04
18,C11G G34C,0.05
19,C11G G34A,0.07
20,C11U G50C,0.72
21,C11U G50A,0.44
22,C11U G50U,0.88
